Assay results from ChEMBL document CHEMBL1140413, “Synthesis and in vitro evaluation of inhibitors of intestinal cholesterol absorption” (2005).

Test system: Cricetinae gen. sp.
Assay: Effective dose required for reduction of liver cholesterol ester using 7-day cholesterol-fed hamster model
Assay type: functional
Conditions: 168 h

SMILES | ED50 [mg/kg/day]
COc1ccc([C@@H]2[C@@H](CCCc3ccccc3)C(=O)N2c2ccc(OC)cc2)cc1 [SCH-48461] | 2.2
O=C1[C@H](CC[C@H](O)c2ccc(F)cc2)[C@@H](c2ccc(O)cc2)N1c1ccc(F)cc1 [EZETIMIBE] | 0.04

Species on record: Oryctolagus cuniculus
Assay: Percent inhibition against cholesterol absorption in brush border membrane vesicle using rabbit small intestine at concentration of 6 uM
Assay type: functional
Conditions: not given
Outline: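 Cholesterol uptake into brush border membrane vesicles prepared from rabbit whole small intestine, with membrane receptors left intact. Test compounds at a nominal 6 µM; read-out is % inhibition of cholesterol uptake. Average standard deviations ±3% inhibition.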

SMILES | inhibition [%]
CS(=O)(=O)Oc1ccc(C[C@@H](CCC(O)c2ccc(F)cc2)CNc2ccc(F)cc2)cc1 (stereo partly specified) | -2
O=C1[C@H](CCC(O)c2ccc(F)cc2)[C@@H](c2ccc(OS(=O)(=O)CC3OC(CO)C(O)C(O)C3O)cc2)N1c1ccc(F)cc1 (stereo partly specified) | 15
O=C1[C@H](CC[C@H](O)c2ccc(F)cc2)[C@@H](c2ccc(OC[C@@H]3O[C@H](CO)[C@@H](O[C@@H]4O[C@H](CO)[C@@H](O)[C@@H](O)[C@H]4O)[C@@H](O)[C@H]3O)cc2)N1c1ccc(F)cc1 | 28
COC1OC(CS(=O)(=O)Oc2ccc([C@@H]3[C@@H](CCC(O)c4ccc(F)cc4)C(=O)N3c3ccc(F)cc3)cc2)C(O)C(O)C1O (stereo partly specified) | 20
Fc1ccc(N2C[C@H](CCCc3ccccc3)[C@H]2c2ccccc2)cc1 (racemic) | 2
O=C(O)[C@H]1O[C@@H](Oc2ccc([C@@H]3[C@@H](CCC(O)c4ccc(F)cc4)C(=O)N3c3ccc(F)cc3)cc2)[C@H](O)[C@H](O)[C@@H]1O (stereo partly specified) | 19
O=C1[C@H](CCC(O)c2ccc(F)cc2)[C@@H](c2ccc(O[C@@H]3O[C@H](CO)[C@@H](O[C@@H]4O[C@H](CO)[C@@H](O)[C@@H](O)[C@H]4O)[C@@H](O)[C@H]3O)cc2)N1c1ccc(F)cc1 (stereo partly specified) | 27
O=C1[C@H](CCCc2ccccc2)[C@@H](c2ccccc2)N1c1ccc(F)cc1 (racemic) | 2
COC1OC(CS(=O)(=O)Oc2ccc([C@@H]3[C@@H](CCC(O)c4ccc(F)cc4)CN3c3ccc(F)cc3)cc2)C(O)C(O)C1O (stereo partly specified) | 27
COC1OC(CS(=O)(=O)Oc2ccc(C[C@@H](CCC(O)c3ccc(F)cc3)CNc3ccc(F)cc3)cc2)C(O)C(O)C1O (stereo partly specified) | 3
O=C1[C@H](CC[C@H](O)c2ccc(F)cc2)[C@@H](c2ccc(OS(=O)(=O)C[C@@H]3O[C@H](CO)[C@@H](O[C@@H]4O[C@H](CO)[C@@H](O)[C@@H](O)[C@H]4O)[C@@H](O)[C@H]3O)cc2)N1c1ccc(F)cc1 | 41
CS(=O)(=O)Oc1ccc([C@@H]2[C@@H](CCC(O)c3ccc(F)cc3)C(=O)N2c2ccc(F)cc2)cc1 (stereo partly specified) | 30
O=C1[C@H](CC[C@H](O)c2ccc(F)cc2)[C@@H](c2ccc(O[C@@H]3O[C@H](CO)[C@@H](O)[C@@H](O)[C@H]3O)cc2)N1c1ccc(F)cc1 | 14
O=C1[C@H](CC[C@H](O)c2ccc(F)cc2)[C@@H](c2ccc(O)cc2)N1c1ccc(F)cc1 [EZETIMIBE] | 16
O=C1[C@H](CCCc2ccc(F)cc2)[C@@H](c2ccc(O[C@@H]3O[C@H](CO)[C@@H](O[C@@H]4O[C@H](CO)[C@@H](O)[C@@H](O)[C@H]4O)[C@@H](O)[C@H]3O)cc2)N1c1ccc(F)cc1 | 3
O=C1[C@H](CCC(O)c2ccc(F)cc2)[C@@H](c2ccc(OS(=O)(=O)c3ccccc3)cc2)N1c1ccc(F)cc1 (stereo partly specified) | 26
O=C1[C@H](CCCc2ccc(F)cc2)[C@@H](c2ccc(OS(=O)(=O)C[C@@H]3O[C@H](CO)[C@@H](O[C@@H]4O[C@H](CO)[C@@H](O)[C@@H](O)[C@H]4O)[C@@H](O)[C@H]3O)cc2)N1c1ccc(F)cc1 | 10
CS(=O)(=O)Oc1ccc([C@@H]2[C@@H](CCC(O)c3ccc(F)cc3)CN2c2ccc(F)cc2)cc1 (stereo partly specified) | 22
CC(C)(C)Oc1ccc([C@@H]2[C@@H](CCC(O)c3ccc(F)cc3)C(=O)N2c2ccc(F)cc2)cc1 (stereo partly specified) | 10
O=C1[C@H](CCC(O)c2ccc(F)cc2)[C@@H](c2ccc(OCC3OC(CO)C(O)C(O)C3O)cc2)N1c1ccc(F)cc1 (stereo partly specified) | 15
COC1OC(CS(=O)(=O)Oc2ccc([C@@H]3[C@@H](CCCc4ccc(F)cc4)CN3c3ccc(F)cc3)cc2)C(O)C(O)C1O (stereo partly specified) | 4
O=S(=O)(CC1OC(CO)C(O)C(O)C1O)Oc1ccc([C@@H]2[C@@H](CCC(O)c3ccc(F)cc3)CN2c2ccc(F)cc2)cc1 (stereo partly specified) | 20
CO[C@H]1O[C@@H](COc2ccc([C@@H]3[C@@H](CC[C@H](O)c4ccc(F)cc4)C(=O)N3c3ccc(F)cc3)cc2)[C@@H](O)[C@H](O)[C@@H]1O | 13
O=S(=O)(Oc1ccc([C@@H]2[C@@H](CCC(O)c3ccc(F)cc3)CN2c2ccc(F)cc2)cc1)c1ccccc1 (stereo partly specified) | 19
